Bioassay records from PubChem.
procasp7 counter = counter-screen: procaspase-7 (human) activation; P55210; recombinant procaspase-7, Ac-DEVD-pNA absorbance 405 nm; D23A/D198A/D206A triple mutant, cannot self-cleave; scale: DMSO 0, 5 µM enzyme 100; activation, % at 8.5 µM; hit rate 0.093% among 330,000;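 active = percent activation above the screen-wide mean plus 3 SD, cut at about 25% in these data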
Target sequence (P55210 whole entry D23A/D198A/D206A): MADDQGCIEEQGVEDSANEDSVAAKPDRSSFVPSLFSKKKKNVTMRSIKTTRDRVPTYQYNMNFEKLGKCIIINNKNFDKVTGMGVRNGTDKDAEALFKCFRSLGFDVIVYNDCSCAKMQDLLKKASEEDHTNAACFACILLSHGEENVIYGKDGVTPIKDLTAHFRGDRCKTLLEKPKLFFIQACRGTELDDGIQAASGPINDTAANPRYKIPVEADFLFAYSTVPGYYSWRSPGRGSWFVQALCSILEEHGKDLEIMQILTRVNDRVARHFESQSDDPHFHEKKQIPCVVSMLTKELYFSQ
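Assay system: Uncleavable procaspase-7 mutant enzyme; Input: 2 µM procaspase-7 mutant as dispensed; Also added: DEVD-pNA substrate; Medium: Zinc-free HEPES pH 7.4 with 300 mM NaCl, 0.01% Triton X-100; Timing: 1 h compound preincubation, 2 h substrate cleavage, 25 °C; Measured by: Epi-absorbance of released pNA at 405 nm, two timepoints.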
EBNA-1 inhibitor = blocks EBNA-1 binding to DNA; EBNA-1 DNA binding, fluorescence polarization; inhibition, % at 14.8 µM; hit rate 0.34% among 300,000; AID 1950; in the data active = inhibition above about 28%
proCasp3 act = activates human procaspase-3; P42574; recombinant procaspase-3 D3A, Ac-DEVD-pNA absorbance 405 nm; activation, % at 8.5 µM; hit rate 0.11% among 330,000; AID 463141;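 active = activation above the mean of all tested compounds plus 3 SD, cut at about 21% in these data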;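 also: 0% = DMSO alone and 100% = DMSO wells spiked with extra 5 µM PC-3 D3A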
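System: Procaspase-3 D3A mutant. Medium: Zinc-free 300 mM NaCl, 50 mM HEPES, 0.01% Triton X-100. Schedule: 1 h preincubation plus 2 h reaction at 25 °C. Measured by: 405 nm absorbance of p-nitroaniline, reads at 0 and 120 min. Read-out: percent activation relative to control range.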
ZTA DNA inh = counter-screen for EBNA-1 inhibitors: inhibitors of Epstein-Barr virus ZTA. P03206. ZTA-DNA binding, fluorescence polarization. inhibition, % at 11 µM. hit rate 0.15% among 320,000; in the data active = inhibition above about 33%
Apaf1 inhib = human Apaf-1 inhibition; O14727; reconstituted apoptosome caspase-3 activity, DEVD-Rh110 fluorescence; inhibition, % at 20 µM; hit rate 0.71% among 330,000; active = inhibition of at least 40% at 20 µM;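 also: plate controls were DMSO wells for no effect and DEVD-CHO caspase inhibitor wells for full effect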
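Medium: Hepes buffer, pH 7.5 / System: biochemical Apaf-1 apoptosome reconstitution / Measured by: Rh110 fluorescence, excitation 480 nm, emission 540 nm / Times: compound with Apaf-1, dATP, procaspase-3 30 min, then 50 min reaction, room temperature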
GSTO1 counter = GSTO1 inhibition, counter-screen for RBBP9 inhibitors; inhibition, % at 5.96 µM; AID 1974; P78417; hit rate 1.1% among 300,000; recombinant GSTO1, activity-based probe fluorescence polarization;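 active = inhibition above the campaign mean inhibition plus 3 SD, cut at about 35% in these data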;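 also: 0% = GSTO1-1 with DMSO and 100% = wells lacking GSTO1-1 enzyme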
Target sequence (P78417 whole entry, looked up): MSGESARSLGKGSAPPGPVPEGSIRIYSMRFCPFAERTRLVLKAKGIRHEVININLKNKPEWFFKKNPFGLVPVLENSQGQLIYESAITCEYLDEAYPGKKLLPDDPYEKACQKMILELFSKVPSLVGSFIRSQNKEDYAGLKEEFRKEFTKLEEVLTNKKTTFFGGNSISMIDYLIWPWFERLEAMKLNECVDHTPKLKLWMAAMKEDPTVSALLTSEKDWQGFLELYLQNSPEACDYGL
GSTO1 confirm = GSTO1 (human) inhibition, confirmation | recombinant GSTO1, probe fluorescence polarization | shares compounds with GSTO1 counter | hit rate 54% among 2,400 | inhibition, % at 5.96 µM;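 active = inhibition above the primary screen's cutoff, its mean inhibition plus 3 SD, cut at about 35% in these data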;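 also: loss of polarization as inhibitors block binding of rhodamine sulfonate ester activity probe; 0% = GSTO1 with DMSO and 100% = wells lacking GSTO1 enzyme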
GSTO1 recomb ABPP = blocks recombinant human glutathione S-transferase omega 1; inhibition, % at 1 µM; hit rate 30% among 130; recombinant GSTO1, gel ABPP SE-Rh probe fluorescence; shares compounds with GSTO1 counter;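 active = inhibition of the enzyme GSTO1 above about 75%, limit read from the data; inactive = inhibition below that limit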
Numbers without * were called inactive; · = no result given; + = active, no number. In the library only some 1.8% were active in any assay of this set; here they are far more common.

SMILES	procasp7 counter	EBNA-1 inhibitor	proCasp3 act	ZTA DNA inh	Apaf1 inhib	GSTO1 counter	GSTO1 confirm	others
O=C(CCl)NC1(C(F)(F)F)C(=O)Nc2c1c(=O)[nH]c(=O)n2-c1ccccc1 (configuration not stated)	8	-3	-2	-7	-6	67*	71*
COc1ccc(Sc2ccc(/C=C3\C(=O)NN(c4ccccc4)C3=O)o2)cc1	-8	-8	-13	7	6	42*	58*
Cn1c(=O)cc2c3c(c(N4CCCCC4)ccc31)C(=O)c1ccccc1-2	1	-4	-5	-4	7	39*	24
CCN(CC)S(=O)(=O)c1ccc(C(=O)NCC2(N3CCOCC3)CCCCC2)cc1	-1	·	12	-5	4	·	·
CCOC(=O)Cn1c(=O)oc2cc(S(=O)(=O)Nc3ccc(N(CC)CC)cc3C)ccc21	-6	3	-1	2	6	68*	62*
CCN(CC(=O)NC1CCS(=O)(=O)C1)c1ccc([N+](=O)[O-])cc1C#N (configuration not stated)	-27	·	0	18	8	·	·
[O-][N+]1=c2ccc(Nc3ccccc3)cc2=NC12CCCCC2	-14	1	2	-11	·	58*	35*
CCOC(=O)C1=CNS(=O)(=O)NC1c1ccc(C)cc1 (configuration not stated)	2	·	-6	·	8	·	·
O=C(CSc1nc2ccccc2c(=O)n1-c1ccccc1Cl)NCC1CCCO1 (configuration not stated)	-3	·	8	-12	13	·	·
Cc1nn(-c2ccccc2)c2c1C1(C(=O)N(C(C)C)c3ccccc31)C(C#N)=C(N)O2 (configuration not stated)	5	-6	0	-2	23	40*	11
Cc1ccc(S(=O)(=O)N(C(=O)c2ccncc2)c2ccc(OC(=O)c3ccncc3)c3ccccc23)cc1	-35	7	-26	3	2	43*	3
CCOCCCNC(=O)c1ccc2c(c1)ncn2-c1ccccc1OC	14	-6	3	0	-3	-2	·
Cc1ccsc1/C=N/N=C/c1sccc1C	-2	-6	3	15	20	-6	·
CC(NC(=O)c1ccccc1SCC(=O)N1CCCC1)c1ccc(F)cc1 (configuration not stated)	5	10	-6	2	6	2	·
O=C1CC(c2ccccc2)CC(O)=C1C=Nc1ccc(O)cc1 (configuration not stated)	0	-8	-6	-14	24	56*	6
COc1ccc(O)c(C2(O)C(=O)c3ccccc3C2=O)c1	1	-11	-2	-2	-11	-6	·
O=C(NCC1CCCO1)NC1(C(F)(F)F)Oc2ccccc2O1 (configuration not stated)	2	11	-3	8	5	52*	5
CSc1nc2ccc(NC(=O)NC(=O)c3c(F)cccc3F)cc2s1	-4	1	5	8	-12	1	·
CC(C)NC(=O)CN1CCN(C(=O)CCl)CC1	2	1	-4	1	0	38*	58*	GSTO1 recomb ABPP=25
CC(=O)N1c2ccc(S(=O)(=O)NCC3CCC(C(=O)NC4CCCCC4C)CC3)cc2CC1C (configuration not stated)	12	-3	9	5	-12	-6	·
Cc1ccc2c(c1)c1c3n2CCN(C(=O)CN2CCN(C)CC2)C3CCC1 (configuration not stated)	3	9	-6	13	13	11	·
Cc1ccc(C2=NN(C(=O)CCl)C(c3cccs3)C2)o1 (configuration not stated)	-57	1	-10	-8	6	99*	96*
Cc1nn(-c2ccccc2)c(N)c1C1(O)C(=O)N(C(C)C)c2ccccc21 (configuration not stated)	5	-21	0	-13	3	-2	·
O=[N+]([O-])c1cc([N+](=O)[O-])c2cccnc2c1Oc1ccccc1O	-22	-1	-11	15	·	50*	6
CCn1c(CSc2nnc(-c3cccnc3)n2-c2ccccc2C)nc2cc(C(=O)O)ccc21	10	124*	-1	+	5	69*	59*
SMILES	procasp7 counter	EBNA-1 inhibitor	proCasp3 act	ZTA DNA inh	Apaf1 inhib	GSTO1 counter	GSTO1 confirm	others
CCN(C(=O)Cn1cnc2ccccc2c1=O)C1CCS(=O)(=O)C1 (configuration not stated)	-2	-7	-5	4	1	-3	·
CCC(=O)Nc1ccc(N2CCCCC2)cc1	-2	5	-1	-12	-9	3	·
COc1ccc(C(=O)c2c(C(F)(F)F)oc3c2C(=O)c2ccccc2C3=O)cc1OC	-2	-12	5	-24	85*	77*	65*
Cc1oc2c(c1C(=O)c1ccccc1)C(=O)C(=O)c1ccccc1-2	-2	2	-4	-23	91*	85*	91*
O=C(O)c1ccc(NS(=O)(=O)c2ccc3c(c2)C(=O)c2ccccc2C3=O)cc1	-5	-13	1	-5	2	17	·
CC[C@]12c3[nH]c4ccc(OC)cc4c3CCN1C(=O)C(CC(=O)NCCCOC)C[C@@H]2C(=O)N1CCN(C(=O)c2ccco2)CC1 (some centres not stated)	7	·	0	·	0	·	·
COc1ccc(-n2c(=S)[nH]c3cc(C(=O)Nc4ccc(F)cc4)ccc3c2=O)c(OC)c1	-8	6	5	-4	6	-2	·
Cc1cc(NC(=O)C(C)SCC(=O)OCC(=O)Nc2c(C)cccc2C(C)C)no1 (configuration not stated)	-18	·	-6	-5	8	·	·
CC1(C)CC2CC(C)(CN2C(=O)COC(=O)c2ccc(NC(=O)CC#N)cc2)C1 (configuration not stated)	10	·	6	·	8	·	·
COc1ccccc1N(O)C1CC(=O)N(c2ccc(Br)cc2)C1=O (configuration not stated)	-37	9	-11	-5	15	51*	12
COC(=O)c1ccccc1NC(=O)COC(=O)CSc1nnc(N)s1	-10	3	1	18	-9	45*	32
Cc1c(NC(=O)Nc2cccc(C(F)(F)F)c2)c(=O)n(-c2ccccc2)n1C	8	3	4	3	7	3	·
Cc1ccc(NC2=C(Cl)C(=O)c3ccccc3C2=O)cc1	-11	7	-5	-7	·	85*	85*
CC(=O)N1N=C(c2ccccc2)OC1c1ccc([N+](=O)[O-])s1 (configuration not stated)	-4	-7	-1	-3	37	41*	14
C=CCn1c(N)c(C(=O)OCCC)c2nc3ccccc3nc21	1	-1	-5	-7	5	29	·
Cc1ccc2nc(SCC(=O)NCCCN3CCCC3=O)[nH]c2c1	-10	·	-9	-4	-7	·	·
COC(=O)CCC(=O)OC1(C)C(=O)C2=CN(Cc3ccc4c(c3)OCO4)C(c3ccc(OC)cc3)=CC2=C(Br)C1=O (configuration not stated)	-32	-7	-8	4	18	31	·
